Data from ChEMBL document CHEMBL1156795, “Rational design of 5-phenyl-3-isoxazolecarboxylic acid ethyl esters as growth inhibitors of Mycobacterium tuberculosis. a potent and selective series for further drug development” (J Med Chem, 2010).
≈ marks a conversion by molar mass, not a printed value. Calls of active or inactive are those of the source. The rule behind the calls is not given here.

Experiments:
[1] = test system: Mycobacterium tuberculosis; assay: Antimycobacterial activity against Mycobacterium tuberculosis H37Rv expressing pFCA-luxAB after 10 days by low-oxygen recovery assay; format: functional; settings: 240 h
Method in brief: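 Low oxygen recovery assay (LORA): a luminescence-based read-out of activity against non-replicating Mtb under oxygen-deprived conditions. MIC averaged over two to three independent experiments.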

[2] = test system: Mycobacterium tuberculosis; assay: Antimycobacterial activity against Mycobacterium tuberculosis H37Rv after […] by microplate alamar; format: functional
Method in brief: (§1)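 Microplate Alamar blue assay (MABA) on Mtb H37Rv. MIC reported as the average of two to three independent experiments.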

Vero = assay: (§2) Cytotoxicity against african green monkey Vero cells after 72 hrs; format: cell-based, Chlorocebus sabaeus; settings: Chlorocebus sabaeus, Vero, 72 h
[3] = as §2; format: cell-based, Chlorocebus sabaeus; settings: chlorocebus sabaeus, Vero cells; read-out: MIC
Escherichia coli = assay: Antimicrobial activity against Escherichia coli; format: functional
Staphylococcus aureus = assay: Antimicrobial activity against Staphylococcus aureus; format: functional
[4] = test system: Mycolicibacterium smegmatis; assay: Antimicrobial activity against Mycobacterium smegmatis; format: functional
Candida albicans = assay: Antimicrobial activity against Candida albicans; format: functional
Toxoplasma gondii = assay: Antimicrobial activity against Toxoplasma gondii; format: functional, organism-based
[5] = test system: Mycobacterium tuberculosis; assay: Antimycobacterial activity against Mycobacterium tuberculosis H37Rv; format: functional; method in brief: as §1

## CCOC(=O)c1cc(-c2cccc(OCc3ccc(F)cc3)c2)on1
[1]
  MIC: 24 µM (≈ 8.19 µg/mL)
[2]
  MIC: 1.8 µM (≈ 0.614 µg/mL)

## CCOC(=O)c1cc(-c2cccc(OCc3cccc(C)c3)c2)on1
Vero
  IC50: > 128 µM
[1]
  MIC: 14.9 µM (≈ 5.03 µg/mL)
[2]
  MIC: 1.2 µM (≈ 0.405 µg/mL)

## CCOC(=O)c1cc(-c2cccc(OCc3cccc(C#N)c3)c2)on1
Vero
  IC50: > 128 µM
[1]
  MIC: 26.5 µM (≈ 9.23 µg/mL)
[2]
  MIC: 0.6 µM (≈ 0.209 µg/mL)

## CCOC(=O)c1cc(-c2cccc(OCc3cccc(OC(F)(F)F)c3)c2)on1
Vero
  IC50: 101 µM
[1]
  MIC: 13.1 µM (≈ 5.34 µg/mL)
[2]
  MIC: 0.7 µM (≈ 0.285 µg/mL)

## CCOC(=O)c1cc(-c2cccc(OCc3cccc(F)c3)c2)on1
Vero
  IC50: > 128 µM
[1]
  MIC: 18.9 µM (≈ 6.45 µg/mL)
[2]
  MIC: 0.8 µM (≈ 0.273 µg/mL)

## CCOC(=O)c1cc(-c2cccc(OCC(=O)N3CCOCC3)c2)on1
[1]
  MIC: 48.9 µM (≈ 17.6 µg/mL)
[2]
  MIC: 13.8 µM (≈ 4.97 µg/mL)

## CCOC(=O)c1cc(-c2cccc(OCc3ccc(F)c(F)c3F)c2)on1
Vero
  IC50: > 128 µM
[1]
  MIC: 12.6 µM (≈ 4.75 µg/mL)
[2]
  MIC: 0.9 µM (≈ 0.34 µg/mL)

## CCOC(=O)c1cc(-c2cccc(OCc3cc(F)cc(F)c3)c2)on1
Vero
  IC50: > 128 µM
[1]
  MIC: 16.6 µM (≈ 5.96 µg/mL)
[2]
  MIC: 4.4 µM (≈ 1.58 µg/mL)

## CCOC(=O)c1cc(-c2cccc(NCc3cccc(C(F)(F)F)c3)c2)on1
Vero
  IC50: > 128 µM
[1]
  MIC: 15.3 µM (≈ 5.97 µg/mL)
[2]
  MIC: 1.1 µM (≈ 0.429 µg/mL)

## CCOC(=O)c1cc(-c2ccc(NCc3cccc(C(F)(F)F)c3)cc2)on1
Vero
  IC50: > 128 µM
[1]
  MIC: 6.3 µM (≈ 2.46 µg/mL)
[2]
  MIC: 0.6 µM (≈ 0.234 µg/mL)

## CCOC(=O)c1cc(-c2ccccc2NC(=O)c2ccccc2)on1
[1]
  MIC: > 128 µM
[2]
  MIC: > 128 µM

## CCOC(=O)c1cc(-c2cccc(OCc3cccc(F)c3F)c2)on1
Vero
  IC50: > 128 µM
[1]
  MIC: 26.8 µM (≈ 9.63 µg/mL)
[2]
  MIC: 1.6 µM (≈ 0.575 µg/mL)

## CCOC(=O)c1cc(-c2cccc(OCc3cccc(C(=O)N4CCOCC4)c3)c2)on1
Vero
  IC50: > 128 µM
[1]
  MIC: > 128 µM
[2]
  MIC: > 128 µM

## NNC(=O)c1ccncc1 [ISONIAZID]
[3]
  MCC at 72 h: > 128 µM
[1]
  MIC: > 128 µM
[2]
  MIC: 0.5 µM (≈ 0.0686 µg/mL)

## CCOC(=O)c1cc(-c2cccc(OCc3ccc(F)cc3F)c2)on1
Vero
  IC50: > 128 µM
[1]
  MIC: 15.7 µM (≈ 5.64 µg/mL)
[2]
  MIC: 1 µM (≈ 0.359 µg/mL)

## CCOC(=O)c1cc(-c2cccc(OCc3ccccc3C(F)(F)F)c2)on1
Vero
  IC50: > 128 µM
[1]
  MIC: 34.8 µM (≈ 13.6 µg/mL)
[2]
  MIC: 1.5 µM (≈ 0.587 µg/mL)

## CCOC(=O)c1cc(-c2cccc(OCc3ccccc3F)c2)on1
[1]
  MIC: 19.1 µM (≈ 6.52 µg/mL)
[2]
  MIC: 1.1 µM (≈ 0.375 µg/mL)

## CCOC(=O)c1cc(-c2cccc(OCc3cccc(OC)c3)c2)on1
Vero
  IC50: > 128 µM
[1]
  MIC: 26.7 µM (≈ 9.44 µg/mL)
[2]
  MIC: 2.1 µM (≈ 0.742 µg/mL)

## CCOC(=O)c1cc(-c2cccc(O)c2)on1
[1]
  MIC: 114 µM (≈ 26.6 µg/mL)
[2]
  MIC: 7.3 µM (≈ 1.7 µg/mL)

## CCOC(=O)c1cc(-c2cccc(OCc3ccccc3)c2)on1
Vero
  IC50: > 128 µM
[1]
  MIC: 41.5 µM (≈ 13.4 µg/mL)
[2]
  MIC: 1.2 µM (≈ 0.388 µg/mL)

## CCOC(=O)c1cc(-c2cccc(OCc3ccc(Cl)c(Cl)c3)c2)on1
[1]
  MIC: 10.6 µM (≈ 4.16 µg/mL)
[2]
  MIC: 2.7 µM (≈ 1.06 µg/mL)

## CCOC(=O)c1cc(-c2cccc(OCc3cccc(Cl)c3)c2)on1
Vero
  IC50: > 128 µM
[1]
  MIC: 10.8 µM (≈ 3.86 µg/mL)
[2]
  MIC: 1 µM (≈ 0.358 µg/mL)

## O=[N+]([O-])c1cn2c(n1)OC[C@@H](OCc1ccc(OC(F)(F)F)cc1)C2 [PRETOMANID]
[1]
  MIC: 3.8 µM (≈ 1.37 µg/mL)
[2]
  MIC: 0.3 µM (≈ 0.108 µg/mL)

## CCOC(=O)c1cc(-c2cccc(OCc3ccc(F)c(F)c3)c2)on1
Vero
  IC50: > 128 µM
[1]
  MIC: 19.2 µM (≈ 6.9 µg/mL)
[2]
  MIC: 0.6 µM (≈ 0.216 µg/mL)

## CCOC(=O)c1cc(-c2cccc(OCc3cccc(N)c3)c2)on1
Vero
  IC50: > 128 µM
[1]
  MIC: 25.8 µM (≈ 8.73 µg/mL)
[2]
  MIC: 1.5 µM (≈ 0.508 µg/mL)

## CCOC(=O)c1cc(-c2cccc(OCc3cc(F)ccc3F)c2)on1
Vero
  IC50: > 128 µM
[1]
  MIC: 23.7 µM (≈ 8.52 µg/mL)
[2]
  MIC: 0.9 µM (≈ 0.323 µg/mL)

## CCOC(=O)c1cc(-c2cccc(OCc3c(F)cccc3F)c2)on1
Vero
  IC50: > 128 µM
[1]
  MIC: 12.8 µM (≈ 4.6 µg/mL)
[2]
  MIC: 1.2 µM (≈ 0.431 µg/mL)

## CCOC(=O)c1cc(-c2cccc(OCc3cc(F)ccc3Cl)c2)on1
[1]
  MIC: 15.1 µM (≈ 5.67 µg/mL)
[2]
  MIC: 0.9 µM (≈ 0.338 µg/mL)

## CCOC(=O)c1cc(-c2cccc(OCc3ccccc3[N+](=O)[O-])c2)on1
Vero
  IC50: > 128 µM
[1]
  MIC: 25.8 µM (≈ 9.5 µg/mL)
[2]
  MIC: 1.5 µM (≈ 0.553 µg/mL)

## CCOC(=O)c1cc(-c2cccc(OCc3cccc(Br)c3)c2)on1
Vero
  IC50: > 128 µM
[1]
  MIC: 12.7 µM (≈ 5.11 µg/mL)
[2]
  MIC: 0.8 µM (≈ 0.322 µg/mL)

## CCOC(=O)c1cc(-c2cccc(OCc3cccc(C(F)(F)F)c3F)c2)on1
Vero
  IC50: > 128 µM
[1]
  MIC: 7 µM (≈ 2.87 µg/mL)
[2]
  MIC: 0.6 µM (≈ 0.246 µg/mL)

## CCOC(=O)c1cc(-c2cccc(OCc3cccc(C(F)(F)F)c3)c2)on1
Escherichia coli
  MIC: > 100 µM
Staphylococcus aureus
  MIC: > 100 µM
[4]
  MIC: > 100 µM
Vero
  IC50: > 128 µM
[1]
  MIC: 8 µM (≈ 3.13 µg/mL)
[2]
  MIC: 0.6 µM (≈ 0.235 µg/mL)
Candida albicans
  MIC: > 100 µM
Toxoplasma gondii
  Activity: inactive

## CCOC(=O)c1cc(-c2cccc(OCc3ccccc3Cl)c2)on1
Vero
  IC50: > 128 µM
[1]
  MIC: 10.1 µM (≈ 3.61 µg/mL)
[2]
  MIC: 0.9 µM (≈ 0.322 µg/mL)

## CCOC(=O)c1cc(-c2ccc(C(O)c3cccc(OC)c3)cc2)on1 (stereo not drawn)
[1]
  MIC: 23.9 µM (≈ 8.45 µg/mL)
[2]
  MIC: 2.8 µM (≈ 0.989 µg/mL)

## CCOC(=O)c1ccc(COc2cccc(-c3cc(C(=O)OCC)no3)c2)cc1
Vero
  IC50: > 128 µM
[1]
  MIC: 32.7 µM (≈ 12.9 µg/mL)
[2]
  MIC: 0.4 µM (≈ 0.158 µg/mL)

## CCOC(=O)c1cc(-c2cccc(OCc3cccc([N+](=O)[O-])c3)c2)on1
Vero
  IC50: > 128 µM
[1]
  MIC: 8.7 µM (≈ 3.2 µg/mL)
[2]
  MIC: 0.6 µM (≈ 0.221 µg/mL)

## CCOC(=O)c1cc(-c2cccc(NC(=O)c3cccc(C(F)(F)F)c3)c2)on1
Vero
  IC50: > 128 µM
[1]
  MIC: 28.3 µM (≈ 11.4 µg/mL)
[2]
  MIC: 1.4 µM (≈ 0.566 µg/mL)

## CCOC(=O)c1cc(-c2cccc(Oc3cccc(C(F)(F)F)c3)c2)on1
Vero
  IC50: > 128 µM
[1]
  MIC: 10.5 µM (≈ 3.96 µg/mL)
[2]
  MIC: 1 µM (≈ 0.377 µg/mL)

## CCOC(=O)c1cc(-c2cccc(OCc3ccc(F)c(F)c3)c2)[nH]n1
[1]
  MIC: > 128 µM
[2]
  MIC: 32 µM (≈ 11.5 µg/mL)

## CCOC(=O)c1cc(-c2cccc(Oc3cc(C(F)(F)F)nc4ccccc34)c2)on1
[5]
  MIC: 0.95 µM (≈ 0.407 µg/mL)

## CO[C@H]1/C=C/O[C@@]2(C)Oc3c(C)c(O)c4c(O)c(c(/C=N/N5CCN(C)CC5)c(O)c4c3C2=O)NC(=O)/C(C)=C\C=C\[C@H](C)[C@H](O)[C@@H](C)[C@@H](O)[C@@H](C)[C@H](OC(C)=O)[C@@H]1C [RIFAMPIN]
[1]
  MIC: 1.9 µM (≈ 1.56 µg/mL)
[2]
  MIC: 0.1 µM (≈ 0.0823 µg/mL)

## CCOC(=O)c1cc(-c2cccc(OCc3ccc(C(F)(F)F)cc3)c2)on1
Vero
  IC50: > 128 µM
[1]
  MIC: 11.8 µM (≈ 4.62 µg/mL)
[2]
  MIC: 0.4 µM (≈ 0.157 µg/mL)

## OC(c1cc(C(F)(F)F)nc2c(C(F)(F)F)cccc12)C1CCCCN1 (stereo not drawn) [MEFLOQUINE]
[5]
  MIC: 13 µM (≈ 4.92 µg/mL)

## CCOC(=O)c1cc(-c2cccc(OCc3c(F)ccc(F)c3F)c2)on1
[1]
  MIC: 10.9 µM (≈ 4.11 µg/mL)
[2]
  MIC: 1 µM (≈ 0.377 µg/mL)

## CCOC(=O)c1cc(COc2cc(C(F)(F)F)nc3c(C(F)(F)F)cccc23)on1
[5]
  MIC: 0.9 µM (≈ 0.391 µg/mL)

## CCOC(=O)c1cc(/C=C/c2cccc(C(F)(F)F)c2)on1
[5]
  MIC: 0.73 µM (≈ 0.227 µg/mL)
